High-throughput results deposited in PubChem by several laboratories.
EBV gp42 block = blocks Epstein-Barr virus glycoprotein 42 binding. 220,000 tested, 0.42% active. inhibition, % (tested at 21.74 µM). Fluorescence polarization binding assay, mP read-out. Q1HVG2; in the data active = inhibition above about 50%
Mcl1 Bid PPI = disrupts binding of human Mcl-1 to Bid peptide; Q07820; 220,000 tested, 0.97% active; inhibition, % at 21.7 µM; AID 1021; TR-FRET Mcl-1/Bid-Dy647 peptide binding, 1536-well;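 active = compounds that cut the binding signal by more than half at the single screening dose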;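 note: His-tagged Mcl-1 with europium anti-His antibody binding Bid BH3 peptide; 0% = Mcl-1 plus peptide wells and 100% = peptide-only wells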
Target sequence (Q07820 whole entry, looked up): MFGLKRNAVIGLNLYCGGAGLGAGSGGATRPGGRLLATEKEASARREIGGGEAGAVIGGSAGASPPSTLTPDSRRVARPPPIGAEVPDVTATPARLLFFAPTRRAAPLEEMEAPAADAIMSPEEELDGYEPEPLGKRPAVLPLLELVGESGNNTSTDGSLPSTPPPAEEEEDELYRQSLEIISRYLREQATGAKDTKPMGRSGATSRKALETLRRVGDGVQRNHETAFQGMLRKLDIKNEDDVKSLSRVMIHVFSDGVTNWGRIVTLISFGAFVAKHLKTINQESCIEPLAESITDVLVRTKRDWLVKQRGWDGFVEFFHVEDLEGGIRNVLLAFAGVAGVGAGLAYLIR
RBBP9 inhibitor = blocks human serine hydrolase RBBP9; AID 1515; 220,000 tested, 0.2% active; inhibition, % at 7.94 µM; recombinant RBBP9, FP-Rh probe fluorescence polarization;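 active = inhibition above the campaign mean of all tested compounds plus 3 SD, cut at about 14% in these data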;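 note: plate controls were DMSO wells with RBBP9 for no effect and wells lacking RBBP9 protein for full effect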
Target sequence (O75884 whole entry, looked up): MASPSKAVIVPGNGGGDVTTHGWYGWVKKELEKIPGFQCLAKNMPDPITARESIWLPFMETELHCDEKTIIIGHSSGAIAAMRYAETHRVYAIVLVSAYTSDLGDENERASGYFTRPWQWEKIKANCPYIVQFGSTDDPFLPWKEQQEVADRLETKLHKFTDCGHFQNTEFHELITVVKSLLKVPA
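Material: RBBP9 protein. Amount: RBBP9 at 2.5 µM in dispensed solution, before mixing. Schedule: 30 min then 45 min, 25 °C. Medium: Tris buffer pH 8.0, NaCl, Pluronic. Measured by: fluorescence polarization. Measure: percent inhibition from mP, scaled between DMSO and no-protein wells. Replication: one well per compound.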
Mcl1 Noxa PPI = disrupts binding of human Mcl-1 to Noxa peptide | TR-FRET Mcl-1/Noxa peptide binding, 2 h | Q07820 | inhibition, % at 21.7 µM | 220,000 tested, 1.5% active;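 active = compounds that cut the protein-peptide binding signal by more than 50% relative to plate controls in a single-dose test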;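 note: His-tagged Mcl-1 with rhodamine Noxa BH3 peptide and terbium anti-His antibody; 0% = Mcl-1 plus Noxa peptide wells and 100% = peptide-only wells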
MCL1-BIM inh = disrupts human MCL1 binding to BIM-BH3 peptide; 320,000 tested, 0.68% active; GST-MCL1 / FITC-Bim-BH3 fluorescence polarization; inhibition, % at 10.9 µM;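 active = inhibition above the mean inhibition of all tested compounds plus 3 SD, set per campaign, cut at about 40% in these data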;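 note: 0% = DMSO wells and 100% = unlabeled Bim-BH3 peptide control; higher means more loss of mP so more displacement of Bim peptide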
Bim-Mcl-1 = disrupts Bim peptide binding to human Mcl-1; inhibition, % at 10 µM; Q07820; 190,000 tested, 0.1% active; Bead-based flow cytometry, Bim peptide-Mcl-1 binding; in the data active = inhibition above about 40%;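 note: 0% = no compound tracer wells and 100% = peptide blocker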
Starred values were filed as active, the others as inactive. A selection: hits, their analogues and other compounds. The true share with any hit is near 2.2%.

What do the screens show for `CCn1c(N2CCN(S(=O)(=O)c3ccccc3)CC2)nc2ccccc21`?
MCL1-BIM inh: -9

What do the screens show for `CCC(C)NC(=O)c1cc2c(=O)[nH]c3ccc(C)cc3c2s1` (configuration not stated)?
MCL1-BIM inh: -2

How did O=C(N/C=C/c1ccco1)NCc1ccccc1 do in these assays?
EBV gp42 block: -3; Mcl1 Bid PPI: -65; RBBP9 inhibitor: -7; Mcl1 Noxa PPI: 64*; MCL1-BIM inh: 19; Bim-Mcl-1: 0

How did CCOC(=O)Cc1csc(SCC(=O)Nc2sc3c(c2C(N)=O)CCC3)n1 do in these assays?
EBV gp42 block: 48; Mcl1 Bid PPI: -39; RBBP9 inhibitor: -4; Mcl1 Noxa PPI: 71*; MCL1-BIM inh: 39; Bim-Mcl-1: -1

Results for CN(C)c1ccc(N=c2sc3ccccc3n2C)cc1 ?
EBV gp42 block: -41; Mcl1 Bid PPI: 33; RBBP9 inhibitor: 12; Mcl1 Noxa PPI: 101*; MCL1-BIM inh: 30; Bim-Mcl-1: 1

What do the screens show for `CCc1ccccc1NC(=O)C1=CC(c2ccc(OC)c(OC)c2)=NS(=O)(=O)N1C`?
MCL1-BIM inh: 2

Results for Cc1c2cnn(CC(=O)Nc3c(F)c(F)cc(F)c3F)c(=O)c2c(C)n1Cc1ccc(F)cc1 ?
EBV gp42 block: 1; Mcl1 Bid PPI: -16; RBBP9 inhibitor: -12; Mcl1 Noxa PPI: 62*; MCL1-BIM inh: 7; Bim-Mcl-1: -2

What do the screens show for `CC(C)CSC1=NSC2=NC(=O)/C(=C\c3coc4ccccc4c3=O)C(=N)N12`?
EBV gp42 block: 104*; Mcl1 Bid PPI: 5; RBBP9 inhibitor: -12; Mcl1 Noxa PPI: 15; MCL1-BIM inh: 23

Results for Cc1cccc(C(C)C)c1NS(=O)(=O)c1cn(C)nc1C ?
MCL1-BIM inh: -2

What do the screens show for `O=C1CC(c2ccccc2)c2ccccc21` (configuration not stated)?
EBV gp42 block: -4; Mcl1 Bid PPI: 0; RBBP9 inhibitor: -4; Mcl1 Noxa PPI: 12; MCL1-BIM inh: -1; Bim-Mcl-1: -2

What do the screens show for `COc1ccc(-c2c(C(F)(F)F)nn(C)c2NC(C)=O)cc1`?
EBV gp42 block: -8; Mcl1 Bid PPI: -4; RBBP9 inhibitor: 4; Mcl1 Noxa PPI: -12; MCL1-BIM inh: -1

Results for Cc1[nH]nc(-c2ccc(OCc3cnn(-c4ccccc4)c3)cc2O)c1Oc1ccccc1F ?
EBV gp42 block: -5; Mcl1 Bid PPI: 59*; RBBP9 inhibitor: -5; Mcl1 Noxa PPI: -11; MCL1-BIM inh: -1; Bim-Mcl-1: -1

Results for COc1ccc2nc(C)cc(N3CCOCC3)c2c1 ?
EBV gp42 block: 84*; Mcl1 Bid PPI: -1; RBBP9 inhibitor: 4; Mcl1 Noxa PPI: 15; MCL1-BIM inh: 2; Bim-Mcl-1: -6

Results for O=C(CCc1nc2ccccc2s1)OCc1ccccc1 ?
EBV gp42 block: -11; Mcl1 Bid PPI: -8; RBBP9 inhibitor: -10; Mcl1 Noxa PPI: 1; MCL1-BIM inh: 3; Bim-Mcl-1: -5

How did COc1cc(C2Nc3cccc4cccc(c34)N2)cc(OC)c1OC(C)=O do in these assays?
EBV gp42 block: 25; Mcl1 Bid PPI: 12; RBBP9 inhibitor: 2; Mcl1 Noxa PPI: 82*; MCL1-BIM inh: 46*; Bim-Mcl-1: 10

How did Nc1c(C(=O)Nc2nc3ccccc3s2)sc2nc(-c3cccs3)ccc12 do in these assays?
EBV gp42 block: 35; Mcl1 Bid PPI: 92*; RBBP9 inhibitor: -2; Mcl1 Noxa PPI: 97*; MCL1-BIM inh: -2; Bim-Mcl-1: 4

How did Cc1ccc(C)n1-c1cccc(C(=O)O)c1 do in these assays?
EBV gp42 block: 17; Mcl1 Bid PPI: 88*; Mcl1 Noxa PPI: 99*; MCL1-BIM inh: 71*; Bim-Mcl-1: 13

Results for CCN(CC)c1ccc(NC(=O)CSc2ccsc2[N+](=O)[O-])c(C)c1 ?
EBV gp42 block: -3; Mcl1 Bid PPI: -86; RBBP9 inhibitor: -9; Mcl1 Noxa PPI: 66*; MCL1-BIM inh: 33; Bim-Mcl-1: -4

How did Cc1ccccc1OCCNC(=O)CNC(=O)c1ccccc1O do in these assays?
EBV gp42 block: 0; Mcl1 Bid PPI: 82*; RBBP9 inhibitor: -6; MCL1-BIM inh: 0; Bim-Mcl-1: -4

What do the screens show for `COC(=O)CC(NC(=S)NC(=O)c1ccccc1)c1ccc(Br)cc1` (configuration not stated)?
MCL1-BIM inh: 9

Results for Nn1c(SCC(=O)Nc2ccc(N3CCOCC3)cc2)nnc1-c1ccccc1F ?
MCL1-BIM inh: 8

What do the screens show for `COc1ccc(NC(=O)c2ccco2)cc1NC(=O)c1ccco1`?
EBV gp42 block: -8; Mcl1 Bid PPI: 0; RBBP9 inhibitor: 0; Mcl1 Noxa PPI: -23; MCL1-BIM inh: 3; Bim-Mcl-1: 41*

Results for CCOC(=O)c1[nH]cnc1C(=O)Nc1ccncc1 ?
EBV gp42 block: 5; Mcl1 Bid PPI: 83*; RBBP9 inhibitor: -3; Mcl1 Noxa PPI: -11; MCL1-BIM inh: 1; Bim-Mcl-1: -1

What do the screens show for `CC(C)N1CC(C(=O)Nc2cccc([N+](=O)[O-])c2)CC1=O` (configuration not stated)?
MCL1-BIM inh: 4

Results for CCOCc1cc(CN2CCCC(CNC(=O)c3ccco3)C2)ccc1OC (configuration not stated) ?
MCL1-BIM inh: 2

What do the screens show for `CCOc1ccc2nc(C)cc(Nc3ccc4c(c3)OCCO4)c2c1`?
EBV gp42 block: -19; Mcl1 Bid PPI: -22; RBBP9 inhibitor: -3; Mcl1 Noxa PPI: 15; MCL1-BIM inh: -4; Bim-Mcl-1: 3

How did O=C(CCN1C(=O)S/C(=C/c2ccccc2)C1=O)Nc1ccc(O)c(C(=O)O)c1 do in these assays?
MCL1-BIM inh: 3

What do the screens show for `CCOc1ccc2nc(C)cc(Nc3ccc(N4CCOCC4)cc3)c2c1`?
EBV gp42 block: -3; Mcl1 Bid PPI: -5; RBBP9 inhibitor: -12; Mcl1 Noxa PPI: 62*; MCL1-BIM inh: -4; Bim-Mcl-1: -2

What do the screens show for `O=C(NCCc1ccccn1)c1cc(-c2ccccc2Cl)nc2ccccc12`?
EBV gp42 block: 7; Mcl1 Bid PPI: 13; RBBP9 inhibitor: -8; Mcl1 Noxa PPI: 6; MCL1-BIM inh: 7; Bim-Mcl-1: 0

How did c1coc(C2=Nc3cccc4cccc(c34)N2)c1 do in these assays?
EBV gp42 block: 2; Mcl1 Bid PPI: -58; RBBP9 inhibitor: -4; Mcl1 Noxa PPI: 33; MCL1-BIM inh: 24; Bim-Mcl-1: 8

How did O=C(NCCO)Nc1ccc2nc(-c3ccco3)c(-c3ccco3)nc2c1 do in these assays?
EBV gp42 block: 49; Mcl1 Bid PPI: 18; RBBP9 inhibitor: 15*; Mcl1 Noxa PPI: 106*; MCL1-BIM inh: 145*; Bim-Mcl-1: 15

What do the screens show for `COC(=O)c1ccc(=O)c2nc3/c(=C/O)c(O)cc(=O)c3[nH]c12`?
EBV gp42 block: 98*; Mcl1 Bid PPI: 75*; RBBP9 inhibitor: 8; Mcl1 Noxa PPI: 98*; MCL1-BIM inh: 97*
